Assay results: ChEMBL document CHEMBL3525971 (Drug Metab Dispos, 2011)

Key:
[1] = AUC (0 to 6 hrs) in castrated pig plasma withdrawn from portal vein at 0.2 mg/kg, iv by UPLC-tandem mass spectrometry; format: ADME, organism-based, Sus scrofa; set-up: time < 6 hr, dose 0.2 mg/kg, route intravenous; settings: male
Method in brief: (§1)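 Where ketoconazole was co-dosed, it was given at 10 mg/kg at the same jejunal site 20 min before. Plasma protein-precipitated with acetonitrile and analysed by UPLC-MS/MS (finasteride-d9). AUC0-6h, Cmax and t1/2 (ln2/λz) were derived by non- or compartmental analysis.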

[2] = Total plasma clearance in castrated pig at 0.2 mg/kg, iv by UPLC-tandem mass spectrometry; format: ADME, organism-based, Sus scrofa; set-up: dose 0.2 mg/kg, route intravenous; settings: male
Method in brief: (§2)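 Femoral plasma assayed over 0-6 h by UPLC-MS/MS. CL calculated as dose/AUCVF,0-6h; Vss calculated as MRT × CL, with MRT = AUMC0-6h/AUC0-6h.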

[3] = Biliary excretion in castrated pig assessed as fraction of the dose excreted at 0.8 mg/kg administered as intrajejunal dose 20 mins after ketoconazole administration measured during 6 hrs sampling by UPLC-tandem mass spectrometry; format: ADME, organism-based, Sus scrofa; set-up: dose 0.8 mg/kg; settings: male, bile, read-out: Drug excretion
[4] = Apparent biliary clearance in castrated pig at 0.8 mg/kg administered as intrajejunal dose by UPLC-tandem mass spectrometry; format: ADME, organism-based, Sus scrofa, Bile; set-up: dose 0.8 mg/kg; settings: in vivo, other
[5] = Cmax in castrated pig plasma withdrawn from portal vein at 0.8 mg/kg administered as intrajejunal dose by UPLC-tandem mass spectrometry; format: ADME, organism-based, Sus scrofa; set-up: dose 0.8 mg/kg; settings: male; method in brief: as §1
[6] = Tmax in castrated pig plasma withdrawn from hepatic vein at 0.8 mg/kg administered as intrajejunal dose by UPLC-tandem mass spectrometry; format: ADME, organism-based, Sus scrofa; set-up: dose 0.8 mg/kg; settings: male
Method in brief: (§3)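 Portal, hepatic and femoral vein plasma sampled over 6 h and assayed by UPLC-MS/MS. Tmax read directly from the profiles. Terminal t1/2 calculated as ln2/λz by non- or compartmental analysis; values below LLOQ after Cmax excluded.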

[7] = AUC (0 to 6 hrs) in castrated pig bile at 0.8 mg/kg administered as intrajejunal dose 20 mins after ketoconazole administration by UPLC-tandem mass spectrometry; format: ADME, organism-based, Sus scrofa; set-up: time < 6 hr, route […], dose 0.8 mg/kg; settings: male
[8] = AUC (0 to 6 hrs) in castrated pig bile at 0.2 mg/kg, iv by UPLC-tandem mass spectrometry; format: ADME, organism-based, Sus scrofa; set-up: time < 6 hr, dose 0.2 mg/kg, route intravenous; settings: male
[9] = Cmax in castrated pig bile at 0.8 mg/kg administered as intrajejunal dose 20 mins after ketoconazole administration by UPLC-tandem mass spectrometry; format: ADME, organism-based, Sus scrofa; set-up: dose 0.8 mg/kg; settings: male
[10] = Cmax in castrated pig bile at 0.2 mg/kg, iv by UPLC-tandem mass spectrometry; format: ADME, organism-based, Sus scrofa; set-up: dose 0.2 mg/kg, route intravenous; settings: male
[11] = Ratio of AUC in bile to plasma withdrawn from portal vein in castrated pig at 0.8 mg/kg administered as intrajejunal dose by UPLC-tandem mass spectrometry; format: ADME, organism-based, Sus scrofa; set-up: dose 0.8 mg/kg; settings: male, read-out: Ratio AUC
Method in brief: (§4)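 Bile collected 0-6 h and weighed; portal and hepatic vein plasma sampled. UPLC-MS/MS quantification against finasteride-d9 in SRM mode. Bile/plasma AUC ratio calculated per vein.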

[12] = Ratio of AUC in bile to plasma withdrawn from portal vein in castrated pig at 0.8 mg/kg administered as intrajejunal dose 20 mins after ketoconazole administration by UPLC-tandem mass spectrometry; format: ADME, organism-based, Sus scrofa; set-up: dose 0.8 mg/kg; settings: male, read-out: Ratio AUC; method in brief: as §4
[13] = Ratio of AUC in bile to plasma withdrawn from hepatic vein in castrated pig at 0.2 mg/kg, iv by UPLC-tandem mass spectrometry; format: ADME, organism-based, Sus scrofa; set-up: dose 0.2 mg/kg, route intravenous; settings: male, read-out: Ratio AUC
Method in brief: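 Bile collected 0-6 h and weighed; portal and hepatic vein plasma sampled. Analytes quantified by UPLC-MS/MS (finasteride-d9 internal standard, SRM). Bile AUC divided by plasma AUC for each vein.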

[14] = Drug excretion in castrated pig urine assessed as unchanged drug level at 0.8 mg/kg administered as intrajejunal dose measured during 6 hrs sampling by UPLC-tandem mass spectrometry; format: ADME, organism-based, Sus scrofa; set-up: dose 0.8 mg/kg; settings: in vivo, other
[15] = Drug excretion in castrated pig urine assessed as unchanged drug level at 0.8 mg/kg administered as intrajejunal dose 20 mins after ketoconazole administration measured during 6 hrs sampling by UPLC-tandem mass spectrometry; format: ADME, organism-based, Sus scrofa; set-up: dose 0.8 mg/kg; settings: in vivo, other
[16] = Drug excretion in castrated pig urine assessed as unchanged drug level at 0.2 mg/kg, iv measured during 6 hrs sampling by UPLC-tandem mass spectrometry; format: ADME, organism-based, Sus scrofa; set-up: dose 0.2 mg/kg, route intravenous; settings: in vivo
[17] = Drug excretion in castrated pig urine assessed as fraction of the dose excreted at 0.8 mg/kg administered as intrajejunal dose 20 mins after ketoconazole administration measured during 6 hrs sampling by UPLC-tandem mass spectrometry; format: ADME, organism-based, Sus scrofa; set-up: dose 0.8 mg/kg; settings: male, read-out: Drug excretion
[18] = Renal clearance in castrated pig at 0.2 mg/kg, iv by UPLC-tandem mass spectrometry; format: ADME, organism-based, Sus scrofa, Kidney; set-up: dose 0.2 mg/kg, route intravenous; settings: male, in vivo
Method in brief: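 Urine collected 0-360 min into a closed bag, weighed and frozen at -20°C. […] Doses: iv 0.2 mg/kg bolus via central vein catheter (n=3), or ij 0.8 mg/kg alone or 20 min after ij ketoconazole 10 mg/kg (n=5). Renal clearance derived from the amount excreted in urine over 0-6 h.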

[19] = Fraction unbound in pig plasma; format: ADME, cell-free, Sus scrofa
Method in brief: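 Femoral-vein plasma drawn at 30 and 300 min. […] Unbound and total plasma concentrations measured by HPLC-UV at 210 nm after precipitation and solid-phase extraction, with testosterone as internal standard. Calibration range 0.003-1 µM; fraction unbound taken as Cu/Cp.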

[20] = Total plasma clearance in human; format: ADME, organism-based
[21] = Volume of distribution at steady state in castrated pig at 0.2 mg/kg, iv by UPLC-tandem mass spectrometry; format: ADME, organism-based, Sus scrofa; set-up: dose 0.2 mg/kg, route intravenous; settings: male, in vivo, read-out: Vdss; method in brief: as §2
Plasma [22] = assay: Drug metabolism in castrated pig plasma withdrawn from portal vein assessed as omega-hydroxy finasteride metabolite formation by UPLC-tandem mass spectrometry; format: ADME, cell-free, Sus scrofa
Method in brief: (§5)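 Plasma sampled 0-6 h from portal, hepatic and femoral veins. Analysed by acetonitrile precipitation with finasteride-d9 internal standard, then UPLC-MS/MS in SRM mode, m/z 389.41 → 271.94 for the ω-hydroxy metabolite.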

Plasma [23] = assay: Drug metabolism in castrated pig plasma withdrawn from femoral vein assessed as omega-hydroxy finasteride metabolite formation by UPLC-tandem mass spectrometry; format: ADME, cell-free, Sus scrofa; method in brief: as §5
Plasma [24] = assay: Drug metabolism in castrated pig plasma withdrawn from hepatic vein assessed as omega-hydroxy finasteride metabolite formation by UPLC-tandem mass spectrometry; format: ADME, cell-free, Sus scrofa; method in brief: as §5
[25] = Drug excretion in castrated pig bile assessed as omega-hydroxy finasteride metabolite formation by UPLC-tandem mass spectrometry; format: ADME, tissue-based, Sus scrofa
[26] = Tmax in castrated pig plasma withdrawn from hepatic vein at 0.8 mg/kg administered as intrajejunal dose 20 mins after ketoconazole administration by UPLC-tandem mass spectrometry; format: ADME, organism-based, Sus scrofa; set-up: dose 0.8 mg/kg; settings: male; method in brief: as §3
[27] = Tmax in castrated pig plasma withdrawn from femoral vein at 0.8 mg/kg administered as intrajejunal dose 20 mins after ketoconazole administration by UPLC-tandem mass spectrometry; format: ADME, organism-based, Sus scrofa; set-up: dose 0.8 mg/kg; settings: male; method in brief: as §3
[28] = Terminal half life in castrated pig plasma withdrawn from portal vein at 0.8 mg/kg administered as intrajejunal dose by UPLC-tandem mass spectrometry; format: ADME, organism-based, Sus scrofa; set-up: dose 0.8 mg/kg; settings: male, read-out: beta t1/2 (converted); method in brief: as §3
[29] = Terminal half life in castrated pig plasma withdrawn from femoral vein at 0.8 mg/kg administered as intrajejunal dose by UPLC-tandem mass spectrometry; format: ADME, organism-based, Sus scrofa; set-up: dose 0.8 mg/kg; settings: male, read-out: beta t1/2 (converted); method in brief: as §3
[30] = Terminal half life in castrated pig plasma withdrawn from portal vein at 0.8 mg/kg administered as intrajejunal dose 20 mins after ketoconazole administration by UPLC-tandem mass spectrometry; format: ADME, organism-based, Sus scrofa; set-up: dose 0.8 mg/kg; settings: male, read-out: beta t1/2 (converted); method in brief: as §3
Sus scrofa = assay: Absorption rate constant in castrated pig plasma withdrawn from portal vein at 0.8 mg/kg administered as intrajejunal dose by UPLC-tandem mass spectrometry; format: ADME, organism-based; set-up: dose 0.8 mg/kg; settings: in vivo, other
[31] = Biliary excretion in castrated pig assessed as unchanged drug level at 0.8 mg/kg administered as intrajejunal dose 20 mins after ketoconazole administration measured during 6 hrs sampling by UPLC-tandem mass spectrometry; format: ADME, organism-based, Sus scrofa, Bile; set-up: dose 0.8 mg/kg; settings: in vivo, other

## CC(C)(C)NC(=O)[C@H]1CC[C@H]2[C@@H]3CC[C@H]4NC(=O)C=C[C@]4(C)[C@H]3CC[C@]12C [FINASTERIDE]
[1]
  AUC(0-t) at 6 h: 1.2 µM·h
[2]
  clearance: 7 mL/min/kg
[3]
  dose excreted: 0.18%
[4]
  CL(app): 0.009 mL/min/kg
[5]
  Cmax: 2600 nM
[6]
  Tmax: 0.5 h
[7]
  AUC(0-t) at 6 h: 4.2 µM·h
[8]
  AUC(0-t) at 6 h: 1.1 µM·h
[9]
  Cmax: 2000 nM
[10]
  Cmax: 500 nM
[11]
  Kp: 0.9
[12]
  Kp at 20 min: 0.7
[13]
  Kp: 7
[14]
  Ae: 0.01 µmol
[15]
  Ae: 0.04 µmol
[16]
  Ae: 0.02 µmol
[17]
  dose excreted: 0.08%
[18]
  CL renal: 0.01 mL/min/kg
[19]
  fraction unbound: 0.17
[20]
  clearance: 2.33 mL/min/kg
[21]
  Vd: 0.99 L/kg
Plasma [22]
  Drug metabolism: metabolite_not_detected
Plasma [23]
  Drug metabolism: metabolite_not_detected
Plasma [24]
  Drug metabolism: metabolite_not_detected
[25]
  Drug excretion: metabolite_not_detected
[26]
  Tmax: 1 h
[27]
  Tmax: 1.5 h
[28]
  half-life: 1.5 h
[29]
  half-life: 1.6 h
[30]
  half-life: 3.9 h
Sus scrofa
  ka: 19 h⁻¹
[31]
  Ae: 0.09 µmol
